ChEMBL document CHEMBL5653631, “A Potent and Selective ULK1 Inhibitor Suppresses Autophagy and Sensitizes Cancer Cells to Nutrient Stress” (iScience, 2018)

Columns and labels:
[1] = biological target: T1, Interleukin-1 receptor-associated kinase 4 (Homo sapiens) (UniProt Q9NWZ3); test: Inhibition of human recombinant IRAK4 at 500 nM in presence of ATP by radiometric assay relative to control
T1 sequence (whole entry): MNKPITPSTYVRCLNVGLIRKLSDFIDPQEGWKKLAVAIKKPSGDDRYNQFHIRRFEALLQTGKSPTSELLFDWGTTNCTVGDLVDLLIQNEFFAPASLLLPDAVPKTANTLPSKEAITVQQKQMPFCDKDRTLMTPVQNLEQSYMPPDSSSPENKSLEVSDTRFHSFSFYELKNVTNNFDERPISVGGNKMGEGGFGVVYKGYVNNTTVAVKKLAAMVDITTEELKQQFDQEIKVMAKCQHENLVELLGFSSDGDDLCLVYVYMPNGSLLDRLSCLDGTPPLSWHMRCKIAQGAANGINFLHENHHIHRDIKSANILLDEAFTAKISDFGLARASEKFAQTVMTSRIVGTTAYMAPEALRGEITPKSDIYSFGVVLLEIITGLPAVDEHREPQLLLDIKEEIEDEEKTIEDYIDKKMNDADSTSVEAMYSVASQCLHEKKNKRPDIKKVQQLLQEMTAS

[2] = biological target: Serine/threonine-protein kinase N2 (Homo sapiens) (UniProt Q16513); test: Inhibition of human recombinant PKN2 at 500 nM in presence of ATP by radiometric assay relative to control
[3] = biological target: T2, MAP/microtubule affinity-regulating kinase 4 (Homo sapiens) (UniProt Q96L34); test: Inhibition of human recombinant MARK4 at 15 nM related to control ULK1
T2 sequence (whole entry): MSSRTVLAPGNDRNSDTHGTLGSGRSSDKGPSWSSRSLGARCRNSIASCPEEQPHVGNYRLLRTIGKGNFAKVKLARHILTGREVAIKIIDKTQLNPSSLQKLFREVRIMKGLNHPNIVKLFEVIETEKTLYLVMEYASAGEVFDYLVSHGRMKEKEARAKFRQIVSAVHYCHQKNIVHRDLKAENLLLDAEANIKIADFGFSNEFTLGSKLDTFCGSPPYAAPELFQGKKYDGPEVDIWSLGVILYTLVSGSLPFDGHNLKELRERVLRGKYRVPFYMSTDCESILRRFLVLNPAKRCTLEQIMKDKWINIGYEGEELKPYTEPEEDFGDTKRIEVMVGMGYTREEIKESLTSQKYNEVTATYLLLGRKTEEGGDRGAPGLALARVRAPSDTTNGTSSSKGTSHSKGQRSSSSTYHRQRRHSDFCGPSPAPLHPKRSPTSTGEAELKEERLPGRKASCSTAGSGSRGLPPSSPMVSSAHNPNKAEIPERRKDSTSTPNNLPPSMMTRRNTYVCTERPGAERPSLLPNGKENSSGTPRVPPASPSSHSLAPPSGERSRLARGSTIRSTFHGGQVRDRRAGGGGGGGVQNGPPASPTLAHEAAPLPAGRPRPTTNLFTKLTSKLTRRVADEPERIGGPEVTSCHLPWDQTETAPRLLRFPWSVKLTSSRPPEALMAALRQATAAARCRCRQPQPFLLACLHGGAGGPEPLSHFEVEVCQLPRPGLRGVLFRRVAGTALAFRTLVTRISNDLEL

[4] = biological target: Interferon-induced, double-stranded RNA-activated protein kinase (Homo sapiens) (UniProt P19525); test: Inhibition of human recombinant PKR at 40 nM related to control ULK1
[5] = biological target: T3, Serine/threonine-protein kinase A-Raf (Homo sapiens) (UniProt P10398); test: Inhibition of human recombinant ARAF at 40 nM related to control ULK1
T3 sequence (whole entry): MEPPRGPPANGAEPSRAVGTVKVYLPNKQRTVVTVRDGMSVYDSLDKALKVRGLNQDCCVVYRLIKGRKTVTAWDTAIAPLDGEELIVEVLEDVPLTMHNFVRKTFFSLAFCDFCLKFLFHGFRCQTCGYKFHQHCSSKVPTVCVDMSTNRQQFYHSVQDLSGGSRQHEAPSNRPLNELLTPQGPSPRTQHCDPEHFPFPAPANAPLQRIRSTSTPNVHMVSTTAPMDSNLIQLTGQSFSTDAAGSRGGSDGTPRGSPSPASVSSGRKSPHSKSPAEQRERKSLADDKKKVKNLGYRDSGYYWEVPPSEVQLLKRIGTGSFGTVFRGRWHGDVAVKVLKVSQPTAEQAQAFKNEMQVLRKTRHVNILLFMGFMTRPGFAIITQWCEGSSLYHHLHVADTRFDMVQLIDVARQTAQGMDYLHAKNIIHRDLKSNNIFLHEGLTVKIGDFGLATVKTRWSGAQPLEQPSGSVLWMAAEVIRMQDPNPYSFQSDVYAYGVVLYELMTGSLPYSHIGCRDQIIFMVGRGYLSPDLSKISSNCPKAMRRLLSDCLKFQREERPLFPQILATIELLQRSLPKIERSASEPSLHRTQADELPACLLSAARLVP
Summary of the method: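 Radiometric activity assays in a panel of 327 human recombinant kinases, each run in duplicate at one inhibitor concentration. Activity remaining is expressed as percent of vehicle control, and percent inhibition is calculated as 100% minus percent activity remaining.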

Sequence of Interferon-induced, double-stranded RNA-activated protein kinase (Homo sapiens) (P19525 whole entry): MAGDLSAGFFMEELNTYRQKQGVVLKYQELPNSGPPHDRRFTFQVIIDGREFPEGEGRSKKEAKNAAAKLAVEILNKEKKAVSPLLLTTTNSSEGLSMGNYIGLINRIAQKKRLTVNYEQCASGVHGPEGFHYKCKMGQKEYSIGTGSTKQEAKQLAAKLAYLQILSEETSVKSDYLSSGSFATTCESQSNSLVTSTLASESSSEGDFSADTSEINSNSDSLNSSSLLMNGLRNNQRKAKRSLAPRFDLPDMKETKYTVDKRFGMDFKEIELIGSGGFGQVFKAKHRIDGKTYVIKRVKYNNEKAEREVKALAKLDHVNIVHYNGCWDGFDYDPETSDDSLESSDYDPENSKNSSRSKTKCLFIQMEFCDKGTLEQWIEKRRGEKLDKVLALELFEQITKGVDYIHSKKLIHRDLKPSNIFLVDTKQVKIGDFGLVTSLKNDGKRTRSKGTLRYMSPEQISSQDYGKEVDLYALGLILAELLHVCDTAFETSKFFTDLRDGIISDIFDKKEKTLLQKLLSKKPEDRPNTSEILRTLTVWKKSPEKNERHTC
Sequence of Serine/threonine-protein kinase N2 (Homo sapiens) (Q16513 whole entry, looked up): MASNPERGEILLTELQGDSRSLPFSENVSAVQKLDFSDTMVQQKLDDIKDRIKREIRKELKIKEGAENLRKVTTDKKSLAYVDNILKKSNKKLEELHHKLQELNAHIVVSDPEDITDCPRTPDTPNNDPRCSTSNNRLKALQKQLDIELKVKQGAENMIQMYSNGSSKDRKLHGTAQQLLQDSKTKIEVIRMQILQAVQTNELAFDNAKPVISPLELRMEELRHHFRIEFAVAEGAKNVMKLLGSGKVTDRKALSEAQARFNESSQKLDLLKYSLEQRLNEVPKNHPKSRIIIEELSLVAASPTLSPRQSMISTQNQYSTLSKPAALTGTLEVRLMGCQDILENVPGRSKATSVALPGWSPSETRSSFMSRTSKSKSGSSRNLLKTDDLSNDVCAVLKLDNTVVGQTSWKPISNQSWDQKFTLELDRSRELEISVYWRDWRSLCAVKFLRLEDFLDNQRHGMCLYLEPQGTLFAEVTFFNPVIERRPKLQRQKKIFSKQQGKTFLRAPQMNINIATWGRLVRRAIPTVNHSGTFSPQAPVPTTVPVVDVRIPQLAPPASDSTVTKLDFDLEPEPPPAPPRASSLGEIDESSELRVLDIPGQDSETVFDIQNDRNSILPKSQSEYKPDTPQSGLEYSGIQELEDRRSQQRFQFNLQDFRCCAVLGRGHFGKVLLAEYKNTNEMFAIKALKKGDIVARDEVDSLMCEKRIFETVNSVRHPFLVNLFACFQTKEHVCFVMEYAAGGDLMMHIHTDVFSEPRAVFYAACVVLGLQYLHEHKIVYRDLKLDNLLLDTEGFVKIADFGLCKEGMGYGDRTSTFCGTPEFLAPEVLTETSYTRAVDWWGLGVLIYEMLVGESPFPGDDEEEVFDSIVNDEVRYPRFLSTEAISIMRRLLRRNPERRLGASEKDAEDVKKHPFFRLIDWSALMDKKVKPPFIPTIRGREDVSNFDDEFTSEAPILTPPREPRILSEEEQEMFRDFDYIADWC

CNC(=O)c1ccccc1Oc1nc(Nc2cc(OC)c(OC)c(OC)c2)ncc1Br
inhibition [1]: 6%
inhibition [2]: 0%

CC(C)[C@H](NC(=O)c1cc(-c2cnn3cc(-c4ccc(OCCN5CCCCC5)cc4)cnc23)cs1)C(F)(F)F
fold change (FC) [3]: 0.48

O=C(N[C@@H](C1CC1)C(F)(F)F)c1cc(-c2cnn3cc(-c4ccc(F)cc4)cnc23)cs1
fold change (FC) [4]: 0
fold change (FC) [5]: 0
